Data on 15 molecules can be found in ChEMBL document CHEMBL1221284, “Development of 2-pyrrolidinyl-N-methyl pyrimidones as potent and orally bioavailable HIV integrase inhibitors” (Bioorg Med Chem Lett, 2010).

For data set [1], the target named is Human immunodeficiency virus type 1 integrase (Human immunodeficiency virus 1, UniProt Q7ZJM1). The data set can be described thus: Inhibition of HIV 1 recombinant integrase. The procedure, abridged:
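Recombinant HIV-1 integrase was pre-assembled on immobilized oligonucleotides. Inhibitor was added after assembly and washing. IC50 is the inhibitor concentration that reduces integrase activity by 50%.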

Data set [2] is described as follows: Terminal phase half life in rat at 3 mg/kg, po and 3 mg/kg, iv. Type of data set: ADME, organism-based. To be noted: in vivo, read-out: beta t1/2 (converted). Summed up: (§1)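 The iv dose was given in DMSO/PEG400/H2O (20–40–40%) and the oral dose in 1% methylcellulose. Terminal-phase plasma half-life was taken from the iv administration and AUC from the oral administration.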

The test system of data set [3] is Human immunodeficiency virus 1. The data set can be described thus: Antiviral activity against HIV1 3B infected in human MT4 cells assessed as inhibition of viral infections in presence of 10% fetal bovine serum. The class given is functional. To be noted: Human immunodeficiency virus 1, 3B, read-out: CIC95. Summed up: (§2)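 Spread assay measuring inhibition of HIV-1 IIIb infection spread in MT-4 T-lymphoid cell culture. The medium held 10% fetal bovine serum for line 3 and 50% normal human serum for line 4. The readout is the 95% inhibitory concentration (CIC95).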

A short description of data set [4]: Plasma clearance in rat at 3 mg/kg, po and 3 mg/kg, iv. The class given is ADME, organism-based. Summed up: as §1
For data set [5], the system named is Human immunodeficiency virus 1. The data set can be described thus: Antiviral activity against HIV1 3B infected in human MT4 cells assessed as inhibition of viral infections in presence of 50 % normal human serum. To be noted: Human immunodeficiency virus 1, 3B, read-out: CIC95. Type of data set: functional. Summed up:
as §2

Data set [6] can be described thus: Oral bioavailability in rat at 3 mg/kg. The class given is ADME, organism-based. To be noted: in vivo. The procedure, abridged: as §1
The nature of data set [7]: AUC in rat at 3 mg/kg, po and 3 mg/kg, iv. Type of data set: ADME, organism-based. To be noted: plasma. Summed up:
as §1

Data set [8] in a line: AUC in dog at 1 mg/kg, iv and 2 mg/kg, po. To be noted: plasma.
Data set [9] concerns Human immunodeficiency virus 1. The data set can be described thus: Antiviral activity against HIV1 harboring integrase V151I mutant relative to wild type. The class given is functional.
The test system of data set [10] is Human immunodeficiency virus 1. The data set can be described thus: Antiviral activity against HIV1 harboring integrase T66I mutant relative to wild type. The class given is functional.
Data set [11] concerns Human immunodeficiency virus 1. The data set can be described thus: Antiviral activity against HIV1 harboring integrase T66/L74M and V151L double mutant relative to wild type. Type of data set: functional.
Data set [12] concerns Human immunodeficiency virus 1. Description: Antiviral activity against HIV1 harboring integrase T66I and M154I double mutant relative to wild type. Type of data set: functional.
For data set [13], the species on record is Homo sapiens. Description: Plasma protein binding in human. To be noted: read-out: PPB (converted).
Data set [14] in a line: Terminal phase half life in dog at 1 mg/kg, iv and 2 mg/kg, po. The note with it: in vivo, read-out: beta t1/2 (converted).
Data set [15] relates to Human immunodeficiency virus 1. The data set can be described thus: Antiviral activity against HIV1 harboring integrase F121Y mutant relative to wild type.
For data set [16], the system named is Human immunodeficiency virus 1. The data set can be described thus: Antiviral activity against HIV1 harboring integrase T66I and S153Y double mutant relative to wild type. Type of data set: functional.
Data set [17] deals with Human immunodeficiency virus 1. Description: Antiviral activity against HIV1 harboring integrase N155S mutant relative to wild type. The class given is functional.
In data set [18] the test system is Human immunodeficiency virus 1. Description: Antiviral activity against HIV1 harboring integrase T125K mutant relative to wild type. The class given is functional.
Data set [19] can be described thus: Oral bioavailability in dog at 1 mg/kg. The note with it: in vivo. Type of data set: ADME, organism-based, Canis lupus familiaris. The procedure, abridged: as §1
For data set [20], the system named is Human immunodeficiency virus 1. The data set can be described thus: Antiviral activity against HIV1 harboring integrase T125K and […] double mutant relative to wild type. The class given is functional.
Data set [21] is described as follows: Metabolic stability in rat liver microsomes assessed as oxidation rate after 1 hr in presence of NADPH. Type of data set: ADME, Microsome. Summed up:
(§3)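 Rat liver microsomes (1 mg/mL) were incubated with test compound for 1 h. The cofactor was UDPGA for glucuronidation and NADPH for oxidation. Substrate loss was measured by LC/MS/MS and expressed as % of initial remaining.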

Data set [22] in a line: Plasma protein binding in rat. Type of data set: ADME, cell-free. To be noted: read-out: PPB (converted).
The nature of data set [23]: Metabolic stability in rat liver microsomes assessed as glucuronidation rate after 1 hr in presence of UDPGA. Type of data set: ADME, Microsome. The procedure, abridged: as §3

Human immunodeficiency virus type 1 integrase, sequence (Q7ZJM1 whole entry): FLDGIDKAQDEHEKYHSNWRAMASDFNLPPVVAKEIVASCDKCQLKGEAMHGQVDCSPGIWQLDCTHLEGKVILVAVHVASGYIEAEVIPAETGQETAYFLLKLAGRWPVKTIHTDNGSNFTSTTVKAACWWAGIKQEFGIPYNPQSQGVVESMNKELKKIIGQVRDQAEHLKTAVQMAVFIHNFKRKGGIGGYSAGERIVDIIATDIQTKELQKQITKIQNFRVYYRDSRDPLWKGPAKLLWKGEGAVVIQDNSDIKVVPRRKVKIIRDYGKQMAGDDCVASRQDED

As to `CC(=O)N1C[C@@H](F)C[C@H]1c1nc(C(=O)NCc2ccc(F)c(C)c2)c(O)c(=O)n1C`, in data set [1], the IC50 came out at 0.027 µM. Further, the half-life in data set [2] was 1.4 h. For the same molecule, the IC95 amounted to 0.016 µM in data set [3] and 0.031 µM in data set [5]. This molecule registered a clearance in data set [4] of 39 mL/min/kg. Further, in data set [6], the bioavailability was 17%. Moreover, in [7], the area under the curve (AUC) is 0.5 µM·h.

As for `CC(=O)N1C[C@@H](F)C[C@H]1c1nc(C(=O)NCc2ccc(C)c(Cl)c2)c(O)c(=O)n1C`, the exposure (AUC) in data set [8] came to 6.4 µM·h; in data set [7], 3.7 µM·h. The “Ratio IC50” value in data set [9] is listed as 1; in data set [10], 1; in [11], 2.5; in [12] it was 0.8; in data set [15], 1.5; in data set [16], 0.8. For the same molecule, the results for the “Ratio IC50” value in data set [17], in [18] and in [20] were 8, 1 and 3.5, respectively. Also, the half-maximal inhibitory concentration (IC50) in data set [1] is 0.032 µM. In addition, the half-life in data set [2] was 3 h; in data set [14], 1.2 h. Also, the IC95 in data set [3] was found to be 0.005 µM; in [5], 0.046 µM. Moreover, the fraction unbound in data set [13] is 0.022. Further, the clearance in [4] worked out at 29 mL/min/kg. Besides, the bioavailability was determined as 94% in data set [6] and 80% in data set [19].

Turning to `COC(=O)N1C[C@@H](F)C[C@H]1c1nc(C(=O)NCc2ccc(C)c(Cl)c2)c(O)c(=O)n1C`, the IC50 in [1] is 0.02 µM. Moreover, in [2], the half-life was 7.4 h. Also, the IC95 in [3] is 0.016 µM; in data set [5], 0.063 µM. In data set [4], this molecule had a clearance of 9.9 mL/min/kg. Moreover, the bioavailability in [6] turned out to be 10%. The same molecule gave an AUC in [7] of 1.2 µM·h.

`COC(=O)N1C[C@@H](F)C[C@H]1c1nc(C(=O)NCc2ccc(F)c(Cl)c2)c(O)c(=O)n1C`: in data set [1], the IC50 was 0.019 µM. Also, the half-life in data set [2] was 1.5 h. Besides, the IC95 in data set [3] was 0.016 µM; in data set [5], 0.031 µM. The clearance in [4] was 21 mL/min/kg. The bioavailability in [6] is 25%. In [7], this molecule had an AUC of 1.3 µM·h.

Take `Cn1c([C@@H]2C[C@H](F)CN2C2CC2)nc(C(=O)NCc2ccc(F)cc2)c(O)c1=O`: the IC50 in data set [1] stood at 0.02 µM. The IC95 stood at 0.063 µM in data set [3] and 0.25 µM in [5].

For the molecule `Cn1c([C@@H]2C[C@H](F)CN2Cc2ccon2)nc(C(=O)NCc2ccc(F)cc2)c(O)c1=O`, the half-maximal inhibitory concentration (IC50) in [1] amounted to 0.01 µM. For the same molecule, the IC95 in [3] was 0.156 µM; in data set [5] it was 0.625 µM.

As to `CC(=O)N1C[C@@H](F)C[C@H]1c1nc(C(=O)NCc2ccc(F)cc2)c(O)c(=O)n1C`, the remaining at 1 h in data set [21] is 40%; in [23], 43%. Further, the IC50 in data set [1] is 0.015 µM. Besides, the fraction unbound is 0.37 in data set [22] and 0.21 in data set [13]. The “Ratio IC50” value in [11] came out at 10; in [12], 2; in [16], 5; in data set [17], 15; in data set [20], 15. In [2], the half-life is 0.3 h. The IC95 in data set [3] was determined as 0.014 µM; in [5], 0.017 µM. This molecule also gave a clearance in [4] of 64 mL/min/kg. For the same molecule, the bioavailability in data set [6] is 31%. The molecule further came in with an AUC in [7] of 1.2 µM·h.

Consider `COC(=O)N1C[C@@H](F)C[C@H]1c1nc(C(=O)NCc2ccc(F)cc2)c(O)c(=O)n1C`, for which the 50% inhibitory concentration (IC50) in [1] came out at 0.01 µM. Further, the half-life in data set [2] is 0.6 h. Also, the figures for the IC95 in data set [3] and in data set [5] were 0.031 µM and 0.063 µM, respectively. The molecule further returned a clearance in [4] of 46 mL/min/kg. The bioavailability in data set [6] stood at 44%. This molecule also gave an AUC in data set [7] of 1.2 µM·h.

As to `CN(C)C(=O)N1C[C@@H](F)C[C@H]1c1nc(C(=O)NCc2ccc(F)cc2)c(O)c(=O)n1C`, the IC50 in data set [1] turned out to be 0.01 µM. Moreover, the IC95 in data set [3] and in data set [5] was 0.125 µM in each case.

In the case of `Cn1c([C@@H]2C[C@H](F)CN2S(C)(=O)=O)nc(C(=O)NCc2ccc(F)cc2)c(O)c1=O`, the IC50 in [1] is 0.015 µM. The IC95 in data set [3] is 0.031 µM; in data set [5], 0.125 µM.

Consider `CN(C)S(=O)(=O)N1C[C@@H](F)C[C@H]1c1nc(C(=O)NCc2ccc(F)cc2)c(O)c(=O)n1C`, for which the IC50 in data set [1] was determined as 0.009 µM. The IC95 in [3] stood at 0.031 µM; in data set [5] it was 0.125 µM. This molecule came in with a clearance in data set [4] of 64 mL/min/kg. Also, in [6], the bioavailability was 16%.

Take `Cn1c([C@@H]2C[C@H](F)CN2C(=O)c2cnccn2)nc(C(=O)NCc2ccc(F)cc2)c(O)c1=O`: the IC50 in data set [1] stood at 0.01 µM. Further, in data set [2], the half-life is 0.2 h. In addition, the IC95 in data set [3] and in data set [5] was 0.016 µM each time. Further, the clearance in [4] turned out to be 77 mL/min/kg. Moreover, in data set [6], the bioavailability is 18%. Further, the AUC in data set [7] was 2.3 µM·h.

In the case of `CN(C)C(=O)C(=O)N1C[C@@H](F)C[C@H]1c1nc(C(=O)NCc2ccc(F)cc2)c(O)c(=O)n1C`, the half-inhibitory concentration (IC50) in [1] came to 0.021 µM. Moreover, in data set [2], the half-life was 1.6 h. Further, the IC95 in data set [3] and in data set [5] was 0.016 µM throughout. In addition, the clearance in data set [4] was determined as 138 mL/min/kg. For the same molecule, in [6], the bioavailability was determined as 19%. The AUC in data set [7] stood at 0.2 µM·h.

Take `CC(=O)N1C[C@@H](F)C[C@H]1c1nc(C(=O)NCc2ccc(F)c(Cl)c2)c(O)c(=O)n1C`: the AUC was 2.8 µM·h in [8] and 0.5 µM·h in data set [7]. Moreover, the “Ratio IC50” value in data set [9] is reported as 1; in data set [10], 2; in [11], 31; in data set [12], 3; in data set [15], 4; in [16], 3. The figures for the “Ratio IC50” value in data set [17], in data set [18] and in data set [20] were 31, 1 and 17, respectively. Besides, in [1], the IC50 was found to be 0.024 µM. Besides, the values for the half-life in [2] and in data set [14] were 0.7 h and 7.1 h, respectively. Also, the IC95 came to 0.003 µM in [3] and 0.017 µM in [5]. In addition, in data set [4], the clearance stood at 43 mL/min/kg. The figures for the bioavailability in [6] and in data set [19] were 20% and 34%, respectively.

Turning to `CN1C[C@@H](F)C[C@H]1c1nc(C(=O)NCc2ccc(F)cc2)c(O)c(=O)n1C`, the AUC in data set [8] is 23.1 µM·h; in data set [7], 4.5 µM·h. Further, the IC50 in [1] came out at 0.023 µM. In addition, the IC95 in data set [3] is 0.063 µM; in data set [5], 0.125 µM. The half-life in data set [14] was 3.7 h. This molecule also came in with a clearance in data set [4] of 21 mL/min/kg. Besides, in data set [19], the bioavailability was found to be 116%.
